Results published in ChEMBL document CHEMBL3621107, “Ring fusion strategy for synthesis and lead optimization of sulfur-substituted anthra[1,2-c][1,2,5]thiadiazole-6,11-dione derivatives as promising scaffold of antitumor agents” (Eur J Med Chem, 2015).

Key:
Type in all cases: functional
[1] = system: CCRF-CEM; assay: Cytotoxicity against human CCRF-CEM cells after 48 hrs by SRB assay
Outline: (§1)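 NCI-60 human tumour cell panel screen, second stage, run by the NCI Developmental Therapeutics Program. Compounds were tested at five concentrations (0.01, 0.1, 1, 10 and 100 μM). Percentage growth was plotted against log10 concentration for each cell line. GI50, TGI and LC50 were taken from these dose-response curves.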

[2] = system: MOLT-4; assay: Cytotoxicity against human MOLT4 cells after 48 hrs by SRB assay; settings: MOLT-4, 48 h
Outline: (§2)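 Second-stage NCI-60 panel run by the NCI Developmental Therapeutics Program, covering nine tumour subpanels. Five concentrations were tested: 0.01, 0.1, 1, 10 and 100 μM. Percentage growth at each level was plotted against log10 drug concentration. GI50, TGI and LC50 were read from these dose-response curves. Subpanel MID values were divided into the full-panel MID to give selectivity ratios.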

[3] = system: SR; assay: Cytotoxicity against human SR cells after 48 hrs by SRB assay
Outline: (§3)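 NCI-60 five-dose study run by NCI DTP at 0.01, 0.1, 1, 10 and 100 µM. Percentage growth at each level was plotted against log10 concentration for each line, and GI50, TGI and LC50 were read from the dose-response curves.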

[4] = system: HOP-62; assay: Cytotoxicity against human HOP62 cells after 48 hrs by SRB assay; settings: HOP-62, 48 h; outline: as §1
[5] = system: NCI-H226; assay: Cytotoxicity against human NCI-H226 cells after 48 hrs by SRB assay; settings: NCI-H226, 48 h; outline: as §2
[6] = system: NCI-H322M; assay: Cytotoxicity against human NCI-H322M cells after 48 hrs by SRB assay; outline: as §2
[7] = system: HCC 2998; assay: Cytotoxicity against human HCC2998 cells after 48 hrs by SRB assay; settings: HCC 2998, 48 h; outline: as §1
[8] = system: LOX IMVI; assay: Cytotoxicity against human LOXIMVI cells after 48 hrs by SRB assay; settings: for CC50: read-out: LC50 (the source's name); outline: as §1
[9] = system: Malme-3M; assay: Cytotoxicity against human MALME-3M cells after 48 hrs by SRB assay; outline: as §1
[10] = system: M14; assay: Cytotoxicity against human M14 cells after 48 hrs by SRB assay; settings: M14, 48 h; outline: as §1
[11] = system: MDA-MB-435; assay: Cytotoxicity against human MDA-MB-435 cells after 48 hrs by SRB assay; settings: MDA-MB-435, 48 h; outline: as §2
[12] = system: SK-MEL-2; assay: Cytotoxicity against human SK-MEL-2 cells after 48 hrs by SRB assay; settings: SK-MEL-2, 48 h; outline: as §2
[13] = system: SK-MEL-5; assay: Cytotoxicity against human SK-MEL-5 cells after 48 hrs by SRB assay; settings: SK-MEL-5, 48 h; outline: as §2
[14] = system: OVCAR-4; assay: Cytotoxicity against human OVCAR4 cells after 48 hrs by SRB assay; settings: OVCAR-4, 48 h; outline: as §2
[15] = system: OVCAR-5; assay: Cytotoxicity against human OVCAR5 cells after 48 hrs by SRB assay; settings: OVCAR-5, 48 h; outline: as §2
[16] = system: 786-0; assay: Cytotoxicity against human 786-0 cells after 48 hrs by SRB assay; settings: 786-0, 48 h; outline: as §1
[17] = system: A498; assay: Cytotoxicity against human A498 cells after 48 hrs by SRB assay; settings: A498, 48 h; outline: as §1
[18] = system: ACHN; assay: Cytotoxicity against human ACHN cells after 48 hrs by SRB assay; outline: as §1
[19] = system: RXF 393; assay: Cytotoxicity against human RXF393 cells after 48 hrs by SRB assay; settings: RXF 393, 48 h; outline: as §2
[20] = system: PC-3; assay: Cytotoxicity against human PC3 cells after 48 hrs by SRB assay; settings: PC-3, 48 h; outline: as §2
[21] = system: MCF7; assay: Cytotoxicity against human MCF7 cells after 48 hrs by SRB assay; settings: MCF7, 48 h; outline: as §1
[22] = system: MDA-MB-231; assay: Cytotoxicity against human MDA-MB-231 cells after 48 hrs by SRB assay; settings: MDA-MB-231, 48 h; outline: as §2
[23] = Cytotoxicity against human Hs578T cells after 48 hrs by SRB assay; settings: Hs-578T; outline: as §1
[24] = system: BT-549; assay: Cytotoxicity against human BT549 cells after 48 hrs by SRB assay; settings: BT-549, 48 h; outline: as §1
[25] = system: T47D; assay: Cytotoxicity against human T47D cells after 48 hrs by SRB assay; outline: as §3
[26] = Cytotoxicity against human non-small cell lung cancer cells assessed as growth inhibition after 48 hrs by SRB assay; settings: Cancer cell lines
Outline: (§4)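 Values come from the NCI-60 five-dose panel (0.01–100 µM). The subpanel MID is the mean GI50 over the lines of that tumour subpanel. The selectivity ratio is the full-panel MID divided by the subpanel MID; 3–6 is rated moderate and >6 high.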

[27] = Cytotoxicity against human CNS cancer cells assessed as growth inhibition after 48 hrs by SRB assay; settings: Cancer cell lines
Outline: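 NCI-60 five-dose data (0.01–100 μM) were grouped by tumour subpanel. A subpanel mean (MID) of GI50 was computed for the CNS cancer lines. A selectivity ratio was obtained as full-panel MID divided by subpanel MID: 3–6 counts as moderate, >6 as high.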

[28] = Cytotoxicity against human melanoma cells assessed as growth inhibition after 48 hrs by SRB assay; settings: Melanoma cell; outline: as §4
[29] = Cytotoxicity against human ovarian cancer cells assessed as growth inhibition after 48 hrs by SRB assay; settings: Cancer cell lines; outline: as §4
[30] = Cytotoxicity against human prostate cancer cells assessed as growth inhibition after 48 hrs by SRB assay; settings: Cancer cell lines; outline: as §4

O=C1c2ccccc2C(=O)c2c1cc(Sc1cccc(Cl)c1)c1nsnc21
GI50 [1]: 0.56 µM
LC50 [1]: > 100 µM
TGI [1]: 6.26 µM
GI50 [2]: 0.64 µM
LC50 [2]: > 100 µM
TGI [2]: 3.27 µM
GI50 [3]: 2 µM
LC50 [3]: > 100 µM
TGI [3]: 8.09 µM
GI50 [4]: 1.85 µM
LC50 [4]: 8.81 µM
TGI [4]: 4.04 µM
GI50 [5]: 2.39 µM
LC50 (concentration killing 50% of starting cells) [5]: 57.5 µM
TGI [5]: 6.06 µM
GI50 [6]: 18.6 µM
LC50 (concentration causing 50% net cell kill) [6]: 61.9 µM
TGI [6]: 33.9 µM
GI50 [7]: 16.2 µM
LC50 [7]: 62.1 µM
TGI [7]: 31.7 µM
GI50 [8]: 0.54 µM
TGI [8]: 2.08 µM
CC50 [8]: 5.73 µM
GI50 [9]: 1.98 µM
LC50 [9]: 6.85 µM
TGI [9]: 3.68 µM
GI50 [10]: 1.66 µM
LC50 [10]: 6.94 µM
TGI [10]: 3.39 µM
GI50 [11]: 1.53 µM
LC50 [11]: 7.24 µM
TGI [11]: 3.33 µM
GI50 [12]: 2.34 µM
LC50 [12]: 9.87 µM
TGI [12]: 4.81 µM
GI50 [13]: 0.99 µM
LC50 [13]: 4.87 µM
TGI [13]: 2.21 µM
GI50 [14]: 0.31 µM
LC50 [14]: 6.71 µM
TGI [14]: 0.94 µM
GI50 [15]: 2.74 µM
LC50 [15]: 68.2 µM
TGI [15]: 6.08 µM
GI50 [16]: 2.91 µM
LC50 (concentration killing 50% of cells) [16]: 31.1 µM
TGI [16]: 8.97 µM
GI50 [17]: 13 µM
LC50 (concentration killing 50% of cells) [17]: 6.54 µM
TGI [17]: 29.2 µM
GI50 [18]: 1.62 µM
LC50 [18]: 6.63 µM
TGI [18]: 3.27 µM
GI50 [19]: 2.15 µM
LC50 (concentration killing 50% of cells) [19]: 10.9 µM
TGI [19]: 4.7 µM
GI50 [20]: 2.27 µM
LC50 (concentration killing 50% of cells) [20]: 69.9 µM
TGI [20]: 11.8 µM
GI50 [21]: 1.3 µM
LC50 (concentration killing 50% of cells) [21]: 8.78 µM
TGI [21]: 3.37 µM
GI50 [22]: 0.37 µM
LC50 (concentration killing 50% of cells) [22]: 31.6 µM
TGI [22]: 4.1 µM
GI50 [23]: 1.97 µM
LC50 [23]: > 100 µM
TGI [23]: 6.55 µM
GI50 [24]: 3.27 µM
LC50 [24]: 40.3 µM
TGI [24]: 15.1 µM
GI50 [25]: 1.29 µM
LC50 (concentration killing 50% of cells) [25]: 8.72 µM
TGI [25]: 3.35 µM
GI50 [26]: 5.84 µM
GI50 [27]: 4.47 µM
GI50 [28]: 1.56 µM
GI50 [29]: 1.52 µM
GI50 [30]: 2.27 µM

O=C1c2ccccc2C(=O)c2c1cc(Sc1ccccc1Br)c1nsnc21
GI50 [1]: 4.88 µM
LC50 [1]: > 50 µM
TGI [1]: > 50 µM
GI50 [2]: 7.21 µM
LC50 [2]: > 50 µM
TGI [2]: 41.2 µM
GI50 [3]: 17 µM
LC50 [3]: > 50 µM
TGI [3]: > 50 µM
GI50 [4]: 13.3 µM
LC50 [4]: > 50 µM
TGI [4]: 30.4 µM
GI50 [5]: 19.4 µM
LC50 (concentration killing 50% of starting cells) [5]: > 50 µM
TGI [5]: > 50 µM
GI50 [6]: > 50 µM
LC50 (concentration causing 50% net cell kill) [6]: > 50 µM
TGI [6]: > 50 µM
GI50 [7]: > 50 µM
LC50 [7]: > 50 µM
TGI [7]: > 50 µM
GI50 [8]: 12.6 µM
TGI [8]: > 50 µM
CC50 [8]: > 50 µM
GI50 [9]: 16.8 µM
LC50 [9]: > 50 µM
TGI [9]: 40.2 µM
GI50 [10]: 17.4 µM
LC50 [10]: > 50 µM
TGI [10]: > 50 µM
GI50 [11]: 9.23 µM
LC50 [11]: 32.7 µM
TGI [11]: 17.4 µM
GI50 [12]: 13.8 µM
LC50 [12]: > 50 µM
TGI [12]: 34.1 µM
GI50 [13]: 5.08 µM
LC50 [13]: 24.3 µM
TGI [13]: 11.1 µM
GI50 [14]: 2.78 µM
LC50 [14]: 30.1 µM
TGI [14]: 10.1 µM
GI50 [15]: 3.44 µM
LC50 [15]: > 50 µM
TGI [15]: > 50 µM
GI50 [16]: 11.2 µM
LC50 (concentration killing 50% of cells) [16]: > 50 µM
TGI [16]: 29.7 µM
GI50 [17]: 10.7 µM
LC50 (concentration killing 50% of cells) [17]: > 50 µM
TGI [17]: > 50 µM
GI50 [18]: 12.8 µM
LC50 [18]: > 50 µM
TGI [18]: 32.5 µM
GI50 [19]: 9.14 µM
LC50 (concentration killing 50% of cells) [19]: 42.2 µM
TGI [19]: 19.6 µM
GI50 [20]: 14.8 µM
LC50 (concentration killing 50% of cells) [20]: > 50 µM
TGI [20]: > 50 µM
GI50 [21]: 7.28 µM
LC50 (concentration killing 50% of cells) [21]: 37.8 µM
TGI [21]: 16.6 µM
GI50 [22]: 7.52 µM
LC50 (concentration killing 50% of cells) [22]: > 50 µM
TGI [22]: 37.3 µM
GI50 [23]: 17.8 µM
LC50 [23]: > 50 µM
TGI [23]: > 50 µM
GI50 [24]: 20.5 µM
LC50 [24]: > 50 µM
TGI [24]: > 50 µM
GI50 [25]: 3.7 µM
LC50 (concentration killing 50% of cells) [25]: > 50 µM
TGI [25]: 18.3 µM
GI50 [26]: 19.3 µM
GI50 [27]: 21.8 µM
GI50 [28]: 12.9 µM
GI50 [29]: 11.2 µM
GI50 [30]: 18.2 µM
